This is an account of results in ChEMBL document CHEMBL1143260, “Substrate specificity and screening of the integral membrane protease Pla” (Bioorg Med Chem Lett, 2008).

Assay [1] addresses Tissue-type plasminogen activator (Homo sapiens) (UniProt P00750). The assay can be described thus: Hydrolysis activity of plasminogen activator by LC-MS analysis. The procedure, abridged:
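Peptides were incubated with Pla, and the reaction mixtures were analysed by LC-MS. Cleavage was assigned from product retention time and mass, for example a DABCYL-Arg-OH fragment.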

Assay [2] shares this target. Description: Inhibition of recombinant plasminogen activator assessed as conversion of plasminogen to plasmin in fibrinolytic assay. The essentials: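 Fibrin plate functional assay: purified Pla was pre-incubated with the peptide, dissolved in DMSO or water and tested in 2-fold dilutions. Samples were spotted onto an opalescent fibrin film containing plasminogen. No-peptide spots served as controls.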

For assay [3], the target named is Urokinase-type plasminogen activator (Homo sapiens) (UniProt P00749). The assay can be described thus: Inhibition of urokinase-type plasminogen activator.
Assay [4] concerns the target Tissue-type plasminogen activator (Homo sapiens) (UniProt P00750). Description: Inhibition of purified recombinant plasminogen activator by fluorometric assay.
Assay [5] concerns the target T1, Plasminogen activator (Yersinia pestis) (UniProt P17811).
T1 sequence (whole entry): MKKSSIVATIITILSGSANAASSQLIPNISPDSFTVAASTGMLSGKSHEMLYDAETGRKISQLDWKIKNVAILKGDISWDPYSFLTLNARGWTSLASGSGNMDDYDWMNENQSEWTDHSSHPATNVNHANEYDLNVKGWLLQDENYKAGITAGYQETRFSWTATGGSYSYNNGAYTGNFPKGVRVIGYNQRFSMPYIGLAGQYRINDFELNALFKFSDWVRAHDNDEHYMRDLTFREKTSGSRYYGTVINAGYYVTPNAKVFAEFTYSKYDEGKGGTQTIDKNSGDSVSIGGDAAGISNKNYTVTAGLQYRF
Description: Inhibition of plasminogen activator in Yersinia pestis by fluorometric assay.

The target in assay [6] is T1, Plasminogen activator (Yersinia pestis). The assay can be described thus: Inhibition of plasminogen activator in Yersinia pestis assessed as conversion of plasminogen to plasmin in fibrinolytic assay. The essentials:
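Fibrin plate assay. Purified recombinant Pla was pre-incubated with the peptide in 2-fold dilutions (dissolved in DMSO or water), then spotted onto an opalescent fibrin film. Pla converts plasminogen to plasmin, and fibrinolysis appears as a clear spot. Inhibition was judged against spots with no peptide added.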

SMILES strings stand for the structures. Activity calls are given as the source filed them. The calls are words filed in the database; no cut-off is given here. Residues, ends and D or L forms follow the SMILES beside them. *: point of attachment. X1 = CN(C)c1ccc(/N=N/c2ccc(C(=O)*)cc2)cc1; EDANS = O=S(=O)(O)c1cccc2c(NCCN*)cccc12

Sequence of Tissue-type plasminogen activator (Homo sapiens) (P00750 36-562 limits assumed): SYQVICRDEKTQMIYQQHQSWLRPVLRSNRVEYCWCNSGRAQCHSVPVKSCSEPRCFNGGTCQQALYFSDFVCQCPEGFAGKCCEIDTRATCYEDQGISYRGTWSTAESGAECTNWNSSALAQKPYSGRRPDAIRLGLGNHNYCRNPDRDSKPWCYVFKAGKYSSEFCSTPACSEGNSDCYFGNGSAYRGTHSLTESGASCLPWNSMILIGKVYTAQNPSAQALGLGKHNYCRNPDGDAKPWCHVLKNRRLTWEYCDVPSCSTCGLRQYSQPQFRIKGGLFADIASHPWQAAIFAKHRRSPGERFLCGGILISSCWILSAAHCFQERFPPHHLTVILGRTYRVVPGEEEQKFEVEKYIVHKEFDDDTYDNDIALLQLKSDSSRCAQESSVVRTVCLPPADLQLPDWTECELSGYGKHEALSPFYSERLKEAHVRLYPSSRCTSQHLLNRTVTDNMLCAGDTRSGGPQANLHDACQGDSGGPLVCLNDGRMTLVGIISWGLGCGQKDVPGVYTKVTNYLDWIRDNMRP

As to `CC[C@H](C)[C@H](NC(=O)[C@H](CCCNC(=N)N)NC(=O)[C@H](CCCNC(=N)N)NC(=O)c1ccc(/N=N/c2ccc(N(C)C)cc2)cc1)C(=O)NCCNc1cccc2c(S(=O)(=O)O)cccc12`, the result in assay [1] and in assay [2] was Active.
As for `CC[C@H](C)[C@H](NC(=O)[C@H](CCCNC(=N)N)NC(=O)[C@H](CCCNC(=N)N)NC(=O)c1ccc(/N=N/c2ccc(N(C)C)cc2)cc1)C(=O)O`, in assay [1], the outcome was Active. Also, the result in assay [2] was inactive.
As for `CN(C)c1ccc(/N=N/c2ccc(C(=O)N[C@@H](CCCNC(=N)N)C(=O)N[C@@H](CCCNC(=N)N)C(=O)O)cc2)cc1`, the outcome in assay [1] and in assay [2] was inactive.
In the case of `CC[C@H](C)[C@H](NC(=O)[C@H](CCCNC(=N)N)NC(=O)[C@H](CCCNC(=N)N)NC(=O)c1ccc(/N=N/c2ccc(N(C)C)cc2)cc1)C(=O)N[C@@H](CC(=O)O)C(=O)NCCNc1cccc2c(S(=O)(=O)O)cccc12` (X1-RRID-{EDANS}), the outcome in assay [1] and in assay [2] was Active.
Take `CC[C@H](C)[C@H](NC(=O)[C@H](CCCNC(=N)N)NC(=O)[C@H](CCCNC(=N)N)NC(=O)c1ccc(/N=N/c2ccc(N(C)C)cc2)cc1)C(=O)N[C@@H](CC(N)=O)C(=O)O` (X1-RRIN-OH): the result in assay [1] was Active. The outcome in assay [2] was inactive.
As to `CC[C@H](C)[C@H](NC(=O)[C@H](CCCNC(=N)N)NC(=O)[C@H](CCCNC(=N)N)NC(=O)c1ccc(/N=N/c2ccc(N(C)C)cc2)cc1)C(=O)N[C@@H](CC(N)=O)C(=O)N[C@@H](CCCNC(=N)N)C(=O)O` (X1-RRINR-OH), the result in assay [1] was Active. For the same compound, the result in assay [2] was inactive.
With `CC[C@H](C)[C@H](NC(=O)[C@H](CCCNC(=N)N)NC(=O)[C@H](CCCNC(=N)N)NC(=O)c1ccc(/N=N/c2ccc(N(C)C)cc2)cc1)C(=O)N[C@@H](CC(N)=O)C(=O)N[C@@H](CCCNC(=N)N)C(=O)N[C@@H](CCC(=O)NCCNc1cccc2c(S(=O)(=O)O)cccc12)C(N)=O` (X1-RRINRE(EDANS)-NH2), in assay [3], the outcome was inactive. The outcome in assay [1], in assay [4], in assay [5], in assay [2] and in assay [6] was Active.
Take `CC[C@H](C)[C@H](NC(=O)[C@H](CCCNC(=N)N)NC(=O)[C@H](CCCNC(=N)N)NC(=O)c1ccc(/N=N/c2ccc(N(C)C)cc2)cc1)C(=O)N[C@@H](CC(N)=O)C(=O)N[C@@H](CCCNC(=N)N)C(=O)N[C@@H](CCC(=O)O)C(=O)NCCNc1cccc2c(S(=O)(=O)O)cccc12` (X1-RRINRE-{EDANS}): the result in assay [1] and in assay [2] was Active.
